# Measured values as given in ChEMBL document CHEMBL1681788, “Effect of structural modification in the amine portion of substituted aminobutyl-benzamides as ligands for binding σ1 and σ2 receptors” (Bioorg Med Chem, 2011).
# What was measured:
# [1] = Displacement of [3H]ditolylguanidine from sigma2 receptor in guinea pig brain membrane; type: cell membranes, Cavia porcellus
# Outline: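 [3H]DTG competition binding with 500 nM (+)-PTZ present to mask σ1 sites, on fresh-frozen male English Hartley guinea pig brain membranes. Duplicate wells, four repeats. Compound stocks were 10^-3 M in acidified 1% EtOH/water.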
# [2] = system: sigma1/sigma2 receptors (Cavia porcellus); assay: Selectivity ratio, ratio of Ki for guinea pig sigma1 receptor to Ki for guinea pig sigma2 receptor
# [3] = biological target: Sigma non-opioid intracellular receptor 1 (Cavia porcellus, UniProt Q60492); assay: Displacement of [3H]-(+)-pentazocine from Sigma1-receptor in guinea pig brain membrane; type: cell membranes
# Outline: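 Competition binding with [3H](+)-PTZ as radioligand on membranes from fresh-frozen male English Hartley guinea pig brain. Duplicates, repeated four times. Test compounds came from 10^-3 M stocks in acidified 1% EtOH/water.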
# [4] = Chemical stability of the compound assessed as compound remaining after 16 hrs by HPLC analysis; type: physicochemical; conditions: read-out: Activity
# Outline: (§1)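 Compounds held at 10^-3 M in aqueous stock buffer of 1% EtOH with AcOH: 2.5% AcOH generally, 0.1% AcOH for the HCl and oxalate salts. Stored in stock buffer, then purity analysed by analytical HPLC at the stated time point (16 h, 44 h or 25 days).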
# [5] = Chemical stability of the compound assessed as compound remaining after 44 hrs by HPLC analysis; type: physicochemical; conditions: read-out: Activity; outline: as §1
# [6] = Chemical stability of the compound assessed as decomposition after 25 days by HPLC analysis; type: physicochemical; conditions: 600 h; outline: as §1
# Chain of Sigma non-opioid intracellular receptor 1 (Q60492 whole entry): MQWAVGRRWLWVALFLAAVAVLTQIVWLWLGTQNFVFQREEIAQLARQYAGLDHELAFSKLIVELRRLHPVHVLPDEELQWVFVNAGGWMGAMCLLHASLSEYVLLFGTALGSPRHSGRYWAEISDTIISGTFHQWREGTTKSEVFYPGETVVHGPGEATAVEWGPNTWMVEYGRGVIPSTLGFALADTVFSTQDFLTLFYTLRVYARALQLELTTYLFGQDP
Compound,Ki [1] [nM],Ratio Ki [2],Ki [3] [nM],remaining at 16 h [4] [%],remaining at 44 h [5] [%],Stability [6]
COc1ccc(CCN2CCN(CCCc3ccccc3)CC2)cc1OC [[11C]SA4503],89.5,–,–,–,–,–
COc1cc2c(cc1OC)N(CCCCNC(=O)c1cc(Br)cc(OC)c1OC)CCC2,5820,0.77,4500,90,38,–
COc1cc2c(cc1OC)N(CCCCNC(=O)c1cc(Br)cc(OC)c1OC)CC2,9680,0.47,4520,86,–,Unstable
COc1cc2c(cc1OC)CN(CCCCNC(=O)c1cc(Br)cc(OC)c1OC)C2,0.82,1760,1440,–,–,–
COc1cc2c(cc1OC)CCN(CCCCNC(=O)c1cc(Br)cc(OC)c1OC)CC2,734,8.5,5070,–,–,–
COc1ccc(CCNCCCCNC(=O)c2cc(Br)cc(OC)c2OC)cc1OC,4620,0.2,–,–,–,–
COc1cc2c(cc1OC)CN(CCCCNC(=O)c1cc(Br)cc(OC)c1OC)CCC2,315,6.58,2070,–,–,–
COc1cc2c(cc1OC)CN(CCCCNC(=O)c1cc(Br)cc(OC)c1OC)CC2,2.7,–,–,–,–,–
COc1cc2c(cc1OC)N(CCCCNC(=O)c1cc(Br)cc(OC)c1OC)CCCC2,8960,–,2560,–,–,–
COc1ccc(CCN(C)CCCCNC(=O)c2cc(Br)cc(OC)c2OC)cc1OC,2130,–,–,–,–,–
